Calls of active or inactive are those of the source. The calls are words filed in the database; no cut-off is given here.
What was measured:
[1] = target: T1, Tyrosine-protein phosphatase non-receptor type 1 (Homo sapiens) (UniProt P18031); test: Inhibition of human N-terminal His6-tagged PTP1B catalytic domain (1 to 393 residues) expressed in Escherichia coli strain Rosetta2 (DE3) up to 500 uM using pNPP as substrate preincubated for 10 mins followed by substrate addition and measured after 10 mins by […]
T1 sequence (whole entry): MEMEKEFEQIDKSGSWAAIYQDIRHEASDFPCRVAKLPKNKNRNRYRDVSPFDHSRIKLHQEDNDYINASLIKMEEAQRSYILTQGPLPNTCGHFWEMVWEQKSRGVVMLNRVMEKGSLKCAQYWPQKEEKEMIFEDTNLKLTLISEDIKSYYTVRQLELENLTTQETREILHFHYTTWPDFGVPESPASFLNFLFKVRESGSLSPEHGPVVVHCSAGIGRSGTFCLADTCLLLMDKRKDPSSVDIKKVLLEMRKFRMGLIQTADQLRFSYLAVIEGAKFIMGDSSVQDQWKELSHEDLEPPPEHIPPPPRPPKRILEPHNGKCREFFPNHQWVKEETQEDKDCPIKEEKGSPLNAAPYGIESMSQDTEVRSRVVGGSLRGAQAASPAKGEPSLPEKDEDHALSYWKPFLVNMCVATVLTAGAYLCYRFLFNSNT

[2] = target: T2, Tyrosine-protein phosphatase non-receptor type 2 (Homo sapiens) (UniProt P17706); test: (§1) Inhibition of human N-terminal His6-tagged TCPTP catalytic domain (1 to 336 residues) expressed in Escherichia coli strain Rosetta2 (DE3) using DiFMUP as substrate preincubated for 10 mins followed by substrate addition and measured after 10 mins in presence of 0.1 mg/ml BSA by fluorescence assay
T2 sequence (whole entry): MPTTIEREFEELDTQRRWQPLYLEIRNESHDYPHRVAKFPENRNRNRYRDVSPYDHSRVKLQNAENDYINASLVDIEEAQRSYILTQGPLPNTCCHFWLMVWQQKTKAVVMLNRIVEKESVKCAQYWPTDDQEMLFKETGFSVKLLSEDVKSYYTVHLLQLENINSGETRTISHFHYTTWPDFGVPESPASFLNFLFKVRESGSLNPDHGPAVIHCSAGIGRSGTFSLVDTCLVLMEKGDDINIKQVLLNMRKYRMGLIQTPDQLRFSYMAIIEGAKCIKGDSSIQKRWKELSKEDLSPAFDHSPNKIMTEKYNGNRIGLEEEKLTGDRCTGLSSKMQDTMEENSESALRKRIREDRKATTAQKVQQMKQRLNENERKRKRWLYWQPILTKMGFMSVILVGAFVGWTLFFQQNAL
Summary of the method: (§2)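 DiFMUP IC50 assay (1 nM enzyme, 10 min preincubation, substrate at Km, 37 °C, ex 358/em 455 nm), repeated as an aggregation check under three altered conditions: 10-fold enzyme (10 nM), 0.05% Tween 20, or 0.1 mg/mL BSA in buffer.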

[3] = Inhibition of mouse LMPTP-B (1 to 158 residues) expressed in Escherichia coli strain BL21(DE3) using DiFMUP as substrate preincubated for 10 mins followed by substrate addition and measured after 10 mins by fluorescence assay
Summary of the method: (§3)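 Selectivity panel on enzymes expressed in E. coli BL21(DE3), purified by nickel affinity then size exclusion. DiFMUP fluorescence assay run as for PTP1B/TCPTP, with per-enzyme conditions in a supplementary table; nonlinear regression for IC50; three independent experiments.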

[4] = target: T1, Tyrosine-protein phosphatase non-receptor type 1 (Homo sapiens); test: Binding affinity to human N-terminal His6-tagged PTP1B catalytic domain (1 to 298 residues) expressed in Escherichia coli strain Rosetta2 (DE3) by NMR spectroscopy
Summary of the method: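 100 μM 2H(~70%)/15N-labelled PTP1B1−298 in 100 mM d11-Tris pH 7.5, 75 mM NaCl, 10% D2O at 20 °C. Compound added to 250 μM (0.5% DMSO-d6); 1H,15N TROSY at 800 MHz against DMSO-only reference; amide chemical shift perturbations computed.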

Mus musculus [5] = test: Antiobesity activity in high fat diet-induced obese Ptpn1fl/fl null C57BL/6 mouse assessed as hypophagia at 100 ug/kg, ip for 10 consecutive days; format: functional, organism-based
Mus musculus [6] = test: Antiobesity activity in high fat diet-induced obese Ptpn1fl/fl null C57BL/6 mouse treated with rAAV-CMV-Cre-GFP for deletion of TCPTP assessed as reduction in body weight at 100 ug/kg, ip for 10 consecutive days; format: functional, organism-based
Summary of the method: (§4)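 Male Ptpn1fl/fl, Ptpn2fl/fl or double-floxed mice: chow 8 weeks, then high-fat diet (45% energy from fat) 12 weeks. Bilateral intra-ARC stereotaxic injection of rAAV-CMV-Cre-GFP or rAAV-CMV-GFP, 100 nL/side. After 2 weeks recovery, vehicle or 100 μg/kg ip daily at 6 pm for 10 days; body weight tracked; two-way repeated-measures ANOVA with Tukey test; means ± SEM.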

[7] = target: T3, Tyrosine-protein phosphatase non-receptor type 1 (Homo sapiens, UniProt P18031); test: (§5) Binding affinity to human N-terminal His6-tagged PTP1B catalytic domain (1 to 298 residues) expressed in Escherichia coli strain Rosetta2 (DE3) assessed as dissociation rate constant […]
T3 sequence (P18031 whole entry): T1 sequence (whole entry)

[8] = target: T3, Tyrosine-protein phosphatase non-receptor type 1; test: as §5, with “association” for “dissociation”
Mus musculus [9] = test: Antiobesity activity in high fat diet-induced obese Ptpn1fl/fl null C57BL/6 mouse assessed as reduction in body weight at 100 ug/kg, ip for 10 consecutive days; format: functional, organism-based; summary of the method: as §4
[10] = target: Phosphatidylinositol 3,4,5-trisphosphate 3-phosphatase and dual-specificity protein phosphatase PTEN (Homo sapiens, UniProt P60484); test: Inhibition of human PTEN (1 to 403 residues) expressed in Escherichia coli strain BL21(DE3) using DiFMUP as substrate preincubated for 10 mins followed by substrate addition and measured after 10 mins by fluorescence assay
[11] = target: T2, Tyrosine-protein phosphatase non-receptor type 2 (Homo sapiens); test: Inhibition of human N-terminal His6-tagged TCPTP catalytic domain (1 to 296 residues) expressed in Escherichia coli strain Rosetta2 (DE3) up to 500 uM using pNPP as substrate preincubated for 10 mins followed by substrate addition and measured after 10 mins by […]
[12] = target: T2, Tyrosine-protein phosphatase non-receptor type 2 (Homo sapiens); test: as §1, with “10 fold higher enzyme concentration” for “0.1 mg/ml BSA”; summary of the method: as §2
[13] = target: Receptor-type tyrosine-protein phosphatase epsilon (Homo sapiens, UniProt P23469); test: Inhibition of human PTPRE (107 to 707 residues) expressed in Escherichia coli strain BL21(DE3) using DiFMUP as substrate preincubated for 10 mins followed by substrate addition and measured after 10 mins by fluorescence assay; summary of the method: as §3
Mus musculus [14] = test: Antiobesity activity in high fat diet-induced obese Ptpn1fl/fl/Ptpn2fl/fl null C57BL/6 mouse assessed as hypophagia at 100 ug/kg, ip for 10 consecutive days; format: functional, organism-based

Chain of Phosphatidylinositol 3,4,5-trisphosphate 3-phosphatase and dual-specificity protein phosphatase PTEN (P60484 whole entry, the tested form may be a part): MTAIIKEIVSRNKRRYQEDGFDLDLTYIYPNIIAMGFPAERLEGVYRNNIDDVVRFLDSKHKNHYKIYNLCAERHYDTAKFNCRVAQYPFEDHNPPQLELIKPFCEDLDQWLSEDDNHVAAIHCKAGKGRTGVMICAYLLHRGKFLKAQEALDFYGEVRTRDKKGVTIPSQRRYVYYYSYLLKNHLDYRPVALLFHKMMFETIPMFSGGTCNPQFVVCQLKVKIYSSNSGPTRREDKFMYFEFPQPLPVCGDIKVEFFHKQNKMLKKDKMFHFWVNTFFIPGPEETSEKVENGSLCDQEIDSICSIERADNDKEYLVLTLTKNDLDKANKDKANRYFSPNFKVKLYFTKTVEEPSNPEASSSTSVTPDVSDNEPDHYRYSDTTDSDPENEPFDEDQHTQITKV
Chain of Receptor-type tyrosine-protein phosphatase epsilon (P23469 whole entry, the tested form may be a part): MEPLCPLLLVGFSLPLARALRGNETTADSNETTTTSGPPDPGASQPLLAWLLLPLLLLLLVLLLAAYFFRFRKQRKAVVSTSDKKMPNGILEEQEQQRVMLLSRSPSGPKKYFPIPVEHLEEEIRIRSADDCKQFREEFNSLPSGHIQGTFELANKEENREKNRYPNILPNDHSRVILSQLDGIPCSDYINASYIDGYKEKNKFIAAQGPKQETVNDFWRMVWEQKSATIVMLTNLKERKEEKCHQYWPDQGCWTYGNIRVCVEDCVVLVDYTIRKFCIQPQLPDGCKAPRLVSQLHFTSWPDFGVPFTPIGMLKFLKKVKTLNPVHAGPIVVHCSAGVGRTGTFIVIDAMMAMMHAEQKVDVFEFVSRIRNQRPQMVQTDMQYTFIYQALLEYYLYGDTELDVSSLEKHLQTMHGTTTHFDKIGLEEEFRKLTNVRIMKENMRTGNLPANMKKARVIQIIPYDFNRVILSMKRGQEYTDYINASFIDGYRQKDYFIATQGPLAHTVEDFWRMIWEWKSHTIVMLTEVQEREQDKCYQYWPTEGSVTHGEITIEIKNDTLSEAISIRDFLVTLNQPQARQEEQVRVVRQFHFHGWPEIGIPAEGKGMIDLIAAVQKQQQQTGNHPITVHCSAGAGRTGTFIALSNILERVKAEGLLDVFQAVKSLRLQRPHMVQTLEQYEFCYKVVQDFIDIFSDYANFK

## CC1=C(O)C(=O)C=C2C1=CC=C1[C@@]2(C)CC[C@@]2(C)[C@@H]3C[C@](C)(C(=O)O)CC[C@]3(C)CC[C@]12C [CELASTROL]
[1]
  inhibition: Active
[2]
  inhibition: Active
[3]
  IC50: > 500 µM
[4]
  Activity: Active
Mus musculus [5]
  Activity: Active
Mus musculus [6]
  Activity: inactive
[7]
  koff: 3.62 ×10⁻⁴ /s
[8]
  kon: 59.46 M⁻¹ s⁻¹
Mus musculus [9]
  Activity: Active
[10]
  IC50: 13.3 µM
[11]
  inhibition: Active
[12]
  inhibition: Active
[13]
  IC50: > 500 µM
Mus musculus [14]
  Activity: Active
